The source made the active and inactive calls. The calls are words filed in the database; no cut-off is given here.
The compounds below were run on Hepatocyte (assay: Hepatoprotective activity against H2O2-induced hepatotoxicity in Wistar rat hepatocytes assessed as reduction in glutamic pyruvate transaminase release after 1 hr relative to control).
Assay type: functional, cell-based
Outline: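 Hepatocytes from male Wistar rats were isolated by collagenase perfusion and cultured for one day after plating. Cells were pretreated with or without compound for 1 h, then exposed to 12 mM H2O2 for 1.5 h. GPT released into the medium was measured by the Reitman-Frankel method. Relative protection (%) = 100 × (H2O2-treated − sample)/(H2O2-treated − unchallenged control). Mean ± SD, n = 3.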

Which Activity does the source give for `O=C1C[C@@H](c2ccc(O)c(O)c2)Oc2cc(O[C@@H]3O[C@H](CO)[C@@H](O)[C@H](O)[C@H]3O)cc(O)c21` here?
Its Activity is “inactive”.

With `O=c1c(O)c(-c2ccc(O)c(O)c2)oc2cc(O)cc(O)c12` as the compound, how does the Activity read?
Its Activity is “Active”.

How did the Activity turn out when `O=C1C[C@@H](c2ccc(O)cc2)Oc2cc(O)cc(O)c21` was run?
Its Activity is “inactive”.

`COc1cc(/C=C/c2ccc(O)cc2)cc(O[C@@H]2O[C@H](CO)[C@@H](O)[C@H](O)[C@H]2O)c1` was tested. Which Activity did it give?
Its Activity is “Active”.

With `COc1cc(/C=C/c2ccc(O)cc2)cc(O[C@@H]2O[C@H](CO[C@@H]3OC[C@](O)(CO)[C@H]3O)[C@@H](O)[C@H](O)[C@H]2O)c1` as the compound, how does the Activity read?
The Activity was “Active”.

For `C[C@@H]1O[C@@H](Oc2c(-c3ccc(O)c(O)c3)oc3cc(O)cc(O)c3c2=O)[C@H](O)[C@H](O)[C@H]1O`, which Activity is on record?
The Activity was “inactive”.

For `O=C1C[C@@H](c2ccc(O)c(O)c2)Oc2cc(O)cc(O)c21`, which Activity is on record?
Its Activity is “inactive”.

For `O=C1C[C@@H](c2ccc(O)cc2)Oc2cc(O[C@@H]3O[C@H](CO)[C@@H](O)[C@H](O)[C@H]3O)cc(O)c21`, which Activity is on record?
Its Activity is “inactive”.

For `O=c1ccoc2cc(O[C@@H]3O[C@H](CO)[C@@H](O)[C@H](O)[C@H]3O)cc(O)c12`, which Activity is on record?
The Activity was “inactive”.

What follows are compounds tested on Hepatocyte (assay: Hepatoprotective activity against H2O2-induced hepatotoxicity in Wistar rat hepatocytes assessed as reduction in glutamic pyruvate transaminase release at 100 uM after 1 hr relative to control).
Assay type: functional, cell-based

With `COc1cc(C2Oc3cc([C@H]4Oc5cc(O)cc(O)c5C(=O)[C@@H]4O)ccc3OC2CO)ccc1O` (stereo not given in full) as the compound, how does the Activity read?
The Activity was “Active”.

— ChEMBL document CHEMBL1142569, “Two new hepatoprotective stilbene glycosides from Acer mono leaves” (J Nat Prod, 2005)
